Screens (PubChem BioAssay)
Rows were chosen to be rich in hits. Some 1.9% of all compounds tested hit in one or more screens of this group.
CHRM4 PAM – positive allosteric modulators of human muscarinic M4 receptor. P08173. CHO-K1 hM4/Gqi5, Fluo-8 calcium fluorescence, ACh EC20; 0% = ACh EC20, 100% = maximal ACh. activation, % at 3 µM. 0.4% of 360,000 active. AID 624126;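 active = activation above its plate's cutoff, the mean activation of sample wells plus 3 SD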
Target sequence (P08173 whole entry, looked up): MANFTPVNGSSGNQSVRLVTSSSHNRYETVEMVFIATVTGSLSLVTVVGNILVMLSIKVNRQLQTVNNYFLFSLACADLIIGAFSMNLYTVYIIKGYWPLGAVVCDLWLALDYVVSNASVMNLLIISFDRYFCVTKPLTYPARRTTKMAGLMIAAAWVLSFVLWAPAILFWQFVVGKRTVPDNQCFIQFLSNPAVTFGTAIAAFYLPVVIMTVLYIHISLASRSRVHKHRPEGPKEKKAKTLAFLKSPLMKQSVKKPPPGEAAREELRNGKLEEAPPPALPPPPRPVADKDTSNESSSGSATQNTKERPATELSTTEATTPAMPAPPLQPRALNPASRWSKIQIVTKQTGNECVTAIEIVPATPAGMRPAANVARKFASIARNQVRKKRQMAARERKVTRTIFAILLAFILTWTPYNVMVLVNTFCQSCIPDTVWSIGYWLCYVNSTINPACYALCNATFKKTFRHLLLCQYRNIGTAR
CHRM4 agonist – CHRM4 agonism in calcium assay; P08173; CHO-K1 hM4/Gqi5, Fluo-8 calcium fluorescence; vehicle 0%, full acetylcholine response 100%; activation, % at 3 µM; 0.14% of 360,000 active;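 active = activation above the run mean over all test wells plus 3 SD, cut at about 32% in these data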;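 also: peak over basal fluorescence ratio per well then scaled between controls; 0% = DMSO wells and 100% = acetylcholine at EC100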
M5 ag – agonists of human muscarinic M5 receptor (CHRM5) | CHO-K1 hM5 cells, Fluo-8 calcium fluorescence; 0% DMSO wells, 100% maximal acetylcholine response | activation, % at 3 µM | 0.19% of 360,000 active | AID 624037;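 active = activation above the run's mean over test compounds plus 3 SD, cut at about 23% in these data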;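 also: signal is peak over basal fluorescence ratio across the kinetic read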
CHRM4 antagonist – CHRM4 antagonism in calcium assay; P08173; CHO-hM4 cells, ACh EC80, Fluo-8 calcium fluorescence; inhibition, % at 3 µM; 0.73% of 360,000 active;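 active = inhibition above its plate's cutoff, the mean inhibition of sample wells plus 3 SD, cut at about 27% in these data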;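 also: 0% = acetylcholine EC80 with DMSO and 100% = DMSO without agonist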
CHRM5 PAM – CHRM5 positive allosteric modulation; P08912; CHO-K1 hM5, Fluo-8 calcium, ACh EC20 PAM; 0% = ACh EC20, 100% = ACh EC100; activation, % at 3 µM; 0.3% of 360,000 active;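 active = activation above the run cutoff, the mean activation of all test compounds plus 3 SD, cut at about 18% in these data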
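Assay system: CHO-K1 hM5 cells / Incubation: Fluo-8 loading 80 min at 37 °C plus 30 min room temperature / Technique: Fluo-8 calcium dye fluorescence, kinetic read / Repeats: single replicate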
CHRM5 antagonist – blocks acetylcholine activation of human M5 receptor. P08912. CHO-hM5 cells, Fluo-8 calcium fluorescence, ACh EC80. inhibition, % at 3 µM. 0.59% of 360,000 active;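 active = inhibition above a per-plate cutoff, the mean of that plate's test compounds plus 3 SD, cut at about 27% in these data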;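 also: 0% = acetylcholine EC80 with DMSO and 100% = DMSO without agonist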
* marks the source's active call; other numbers are inactive results.

SMILES	CHRM4 PAM	CHRM4 agonist	M5 ag	CHRM4 antagonist	CHRM5 PAM	CHRM5 antagonist
O=C(NCCCN1CCOCC1)c1ccc2c(c1)N(Cc1c(F)cccc1Cl)C(=O)CS2	-20	2	-7	58*	-16	19
Cc1ccc(OCC(=O)O)c(O)c1	1	1	0	-4	-4	22
CC1(CCc2ccccc2)NC(=O)N(CC(=O)Nc2ccc(S(N)(=O)=O)cc2)C1=O (centres undefined)	8	1	-1	-5	-1	7
O=C(CSc1nc(=O)[nH]c2c1CCCC2)Nc1ccc(F)cc1F	22*	1	3	-17	1	-8
Cc1nnc(N2CCOCC2)c2ccccc12	25*	0	-3	-9	17	-8
c1ccc(CNc2nc(NCc3ccccc3)c3sccc3n2)cc1	-16	89*	32*	71*	-21	44*
OC(C#CCN1CCCC1)(c1ccccc1)c1ccccc1	-18	1	-7	98*	-17	99*
COc1ccc(-n2c(C)nc3c(cnn3-c3ccc(C)c(C)c3)c2=O)cc1	-11	1	1	31*	-1	4
COc1ccc(S(=O)(=O)N2CCCC2CNC(=O)C(=O)NCc2cccs2)cc1 (centres undefined)	19	3	2	2	5	2
Cc1nc(S(=O)(=O)N2CCN(C3c4ccccc4-c4ccccc43)CC2)cn1C	-4	6	-6	-12	4	-11
O=S(=O)(c1ccccc1F)N1CCN(CCc2ccccc2)CC1	-18	-2	-3	101*	-4	-4
COc1ccc([C@H]2C[C@H](O)[C@@H](n3cc(-c4ccc(F)cc4)nn3)CN2C(=O)c2cccs2)cc1	-5	5	2	-8	4	6
CC(OC(=O)/C(C#N)=C/c1ccc(N(C)C)cc1)C(=O)N(C)Cc1ccccc1 (centres undefined)	-13	19	32*	6	-11	12
Cc1cc2ccccc2n1CCNC(=O)c1ccc(Br)o1	-8	2	0	-4	-11	27*
O=C(COC(=O)C1CCC1)Nc1ccc(OC(F)F)cc1	-4	1	-5	0	1	0
Cc1ccc(NC(=S)NCc2ccc(S(N)(=O)=O)cc2)c(C)c1	7	1	2	28*	1	-2
O=C(CCN1CCCCC1)c1ccccc1	6	0	0	-1	-1	0
Cc1cc(C)n2nc(SCC(=O)N3CCC(C)CC3)nc2n1	1	1	-1	0	3	19
Cc1nc2ccccc2n1CC(=O)c1ccccc1	-2	2	5	-1	13	-1
Cn1c(=O)c2c(nc(N/N=C/c3ccncc3)n2Cc2ccccc2)n(C)c1=O	-2	1	5	2	21*	-10
CCOc1ccc(OCC(=O)N2CCOCC2)cc1	1	0	-2	5	-5	2
CCCC(c1nnnn1Cc1ccco1)N1CCN(C(=O)c2ccco2)CC1 (centres undefined)	20*	1	-8	-12	1	-14
Cc1sc(NC(=S)NC(=O)CCc2ccccc2)c(C(N)=O)c1C	2	2	0	0	1	2
CC(=O)Nc1ccc(S(=O)(=O)N(C)CC(=O)OCC(=O)N2CCCC2=O)cc1	12	2	5	-5	5	-3
COc1cccc(CN2CCNC(=O)C2CC(=O)N(C)CC2CCOCC2)c1OC (centres undefined)	3	2	-1	-19	2	-10
SMILES	CHRM4 PAM	CHRM4 agonist	M5 ag	CHRM4 antagonist	CHRM5 PAM	CHRM5 antagonist
Cc1ccc(S(=O)(=O)Nc2ccc3nc(C)sc3c2)cc1	-2	9	5	13	-19	30*
CCCCc1nc(SCC(=O)N2CCOCC2)c2c(=O)n(C)c(=O)n(C)c2n1	0	3	-1	11	3	3
Cc1cc(C)c(CSc2ncc(-c3ccc([N+](=O)[O-])cc3)[nH]2)c(C)c1	-13	4	-3	36*	-14	19
CC(=O)Nc1ccc(S(=O)(=O)NCC2CC3CCC2C3)cc1 (centres undefined)	-6	4	9	-1	11	-9
Cc1cccc(C)c1NC(=O)CNCC(=O)Nc1c(C)cccc1C	-3	0	-3	1	0	6
CC(C)CCNc1nc(N)c([N+](=O)[O-])c(NCCO)n1	19	1	19	-12	19*	-14
Cc1cc(-c2cn3ccccc3n2)c(C)n1-c1ccccc1	-22	0	-6	41*	-15	-1
COc1ccc(NC(=O)c2ccc3c(c2)OCO3)cc1Cl	5	4	1	-9	29*	-3
COc1ccc(NC(=O)c2sc3nc(C)cc(C)c3c2N)cc1	4	1	0	-5	5	2
Cc1oc2c(CN3CCCC3)c(O)ccc2c(=O)c1-c1ccc(Cl)cc1	-19	2	-1	70*	-1	-1
CNCCC=C1c2ccccc2C=Cc2ccccc21	-18	4	1	90*	-18	99*
COc1ccccc1Cc1nc(-c2ccncc2)no1	6	6	2	3	0	6
O=C(CN1CCCC1=O)NC1CCCc2c1cnn2-c1cc(F)cc(F)c1 (centres undefined)	3	1	4	-4	19*	-7
O=S(=O)(NC1CCCC1)c1ccc(S(=O)(=O)N2CCc3ccccc32)cc1	-16	22	8	29*	-15	29*
O=C1NC2(CCOc3ccccc32)C(=O)N1CC(=O)N(Cc1ccccc1)C1CCS(=O)(=O)C1 (centres undefined)	4	1	0	-4	22*	-23
CCCCn1nnnc1SCC(=O)NNC(=O)C1CCCCC1	3	2	1	-4	-1	-4
CCn1cc(C(=O)NCCCOC)c(=O)c2cc(S(=O)(=O)N(C)C3CCCCC3)ccc21	-3	6	-1	-3	-5	-1
CCOC(=O)c1cnc2ccc(Cl)cc2c1NCCN(C)C	27*	4	-2	4	0	5
